Experimental data reported in ChEMBL document CHEMBL5055631, “Antitumor properties of novel sesquiterpene lactone analogs as NFκB inhibitors that bind to the IKKβ ubiquitin-like domain (ULD)” (Eur J Med Chem, 2021).
Active and inactive are the calls of the source. The calls are words filed in the database; no cut-off is given here.

Tests used:
OVCAR-5 = test: Anticancer activity against human OVCAR-5 cells assessed as cell growth inhibition incubated for 48 hrs by SRB method; type: functional
ACHN = test: Anticancer activity against human ACHN cells assessed as cell growth inhibition incubated for 48 hrs by SRB method; type: functional
Method in brief: (§1)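 NCI-60 panel (DTP). Cells in RPMI 1640 with 5% FBS, 2 mM L-glutamine, seeded at 5,000–40,000 per well by doubling time and preincubated 24 h at 37 °C, 5% CO2. Time-zero plates TCA-fixed. DMSO stocks diluted in medium with gentamicin, tested at 100 μM, 10 μM, 1 μM, 0.1 μM and 10 nM for 48 h. Cells fixed with cold TCA, stained with SRB, absorbance read at 515 nm.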

HOP-92 = test: Anticancer activity against human HOP-92 cells assessed as cell growth inhibition incubated for 48 hrs by SRB method; type: functional
NCI/ADR-RES = test: Anticancer activity against human NCI/ADR-RES cells assessed as cell growth inhibition incubated for 48 hrs by SRB method; type: functional; method in brief: as §1
NCI-H322M = test: Anticancer activity against human NCI-H322M cells assessed as cell growth inhibition incubated for 48 hrs by SRB method; type: functional; method in brief: as §1
NCI-H522 = test: Anticancer activity against human NCI-H522 cells assessed as cell growth inhibition incubated for 48 hrs by SRB method; type: functional
TK-10 = test: Anticancer activity against human TK-10 cells assessed as cell growth inhibition incubated for 48 hrs by SRB method; type: functional
Method in brief: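 NCI-60 panel, SRB assay. Cells grown in RPMI 1640 with 5% FBS and 2 mM L-glutamine, seeded at 5,000–40,000 cells/well depending on doubling time, and preincubated 24 h at 37 °C with 5% CO2. Time-zero plates were TCA-fixed. Compounds came from DMSO stocks and were tested at 100 μM, 10 μM, 1 μM, 0.1 μM and 10 nM for 48 h. Cells were fixed with cold TCA and stained with 0.4% SRB, and the dye was solubilized in 10 mM Tris base with A515 read.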

NCI-H226 = test: Anticancer activity against human NCI-H226 cells assessed as cell growth inhibition incubated for 48 hrs by SRB method; type: functional; method in brief: as §1
OVCAR-4 = test: Anticancer activity against human OVCAR-4 cells assessed as cell growth inhibition incubated for 48 hrs by SRB method; type: functional
Malme-3M = test: Anticancer activity against human MALME-3M cells assessed as cell growth inhibition incubated for 48 hrs by SRB method; type: functional
IGROV-1 = test: Anticancer activity against human IGROV-1 cells assessed as cell growth inhibition incubated for 48 hrs by SRB method; type: functional; method in brief: as §1
DU-145 = test: Anticancer activity against human DU-145 cells assessed as cell growth inhibition incubated for 48 hrs by SRB method; type: functional; method in brief: as §1
SF-268 = test: Anticancer activity against human SF-268 cells assessed as cell growth inhibition incubated for 48 hrs by SRB method; type: functional; method in brief: as §1
SNB-19 = test: Anticancer activity against human SNB-19 cells assessed as cell growth inhibition incubated for 48 hrs by SRB method; type: functional; method in brief: as §1
OVCAR-3 = test: Anticancer activity against human OVCAR-3 cells assessed as cell growth inhibition incubated for 48 hrs by SRB method; type: functional; method in brief: as §1
[1] = molecular target: Inhibitor of nuclear factor kappa-B kinase subunit beta (Homo sapiens) (UniProt O14920); test: Inhibition of IKKbeta-mediated NFkappaB activation in human M9-ENL1 cells assessed as inhibition of phosphorylation of p65 at SER-536 residue at 2.5 to 10 uM by immunoblotting analysis; type: cell-based; settings: dose 2.5-10 µM
Sequence of Inhibitor of nuclear factor kappa-B kinase subunit beta (Homo sapiens) (O14920 whole entry): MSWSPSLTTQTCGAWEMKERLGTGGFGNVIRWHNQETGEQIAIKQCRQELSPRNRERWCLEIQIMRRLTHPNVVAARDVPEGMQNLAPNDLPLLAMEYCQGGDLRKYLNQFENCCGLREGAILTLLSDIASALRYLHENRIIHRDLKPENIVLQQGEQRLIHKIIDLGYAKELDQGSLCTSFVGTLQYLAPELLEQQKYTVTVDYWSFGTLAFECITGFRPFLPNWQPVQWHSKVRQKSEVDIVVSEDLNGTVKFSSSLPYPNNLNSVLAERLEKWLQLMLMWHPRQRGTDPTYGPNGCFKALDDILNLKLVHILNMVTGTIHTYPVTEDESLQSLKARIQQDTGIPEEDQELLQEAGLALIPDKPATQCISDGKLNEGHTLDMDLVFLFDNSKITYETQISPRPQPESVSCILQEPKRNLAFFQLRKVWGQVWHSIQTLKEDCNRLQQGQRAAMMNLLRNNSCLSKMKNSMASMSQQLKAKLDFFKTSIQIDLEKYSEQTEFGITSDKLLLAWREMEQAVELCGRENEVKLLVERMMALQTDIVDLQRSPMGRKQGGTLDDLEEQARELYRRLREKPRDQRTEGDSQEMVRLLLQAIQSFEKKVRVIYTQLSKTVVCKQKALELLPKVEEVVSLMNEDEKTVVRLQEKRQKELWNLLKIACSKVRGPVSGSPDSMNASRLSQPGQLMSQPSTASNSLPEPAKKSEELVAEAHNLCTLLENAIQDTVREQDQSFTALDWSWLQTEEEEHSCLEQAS
Method in brief: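 Primary M9-ENL AML cells were exposed for 6 h to 2.5, 5.0 and 10 μM, with PTL as reference. Lysates were run on 8–10% SDS-PAGE and transferred to PVDF. Blots were blocked in 5% milk/TBST and probed for phospho-p65 (Ser536). Analyses were done in triplicate.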

OV-MD-231 [2] = test: Antiproliferative activity against human OV-MD-231 cells assessed as inhibition of cell proliferation at 0.5 to 5 uM measured over 4 to 5 days by bromodeoxyuridine incorporation assay; type: functional, cell-based; settings: dose 0.5-5 µM, time 4-5 day
Method in brief: (§2)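 Seeded at 500–1000 cells/well, with treatment started one day after plating. Cells were exposed to a range of concentrations for 4–5 days, six wells per condition, and proliferation was read by BrdU incorporation ELISA. Data average two experiments of six technical replicates, and 2–4 biological replicates were run.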

[3] = molecular target: Nuclear factor NF-kappa-B p100 subunit (Homo sapiens) (UniProt Q00653); test: Inhibition of NFkB binding with DNA in human SUM149PT cells assessed as reduction in NFkB-DNA binding at 2 uM measured over 3 hrs by electrophoretic mobility shift assay; type: cell-based
Sequence of Nuclear factor NF-kappa-B p100 subunit (Homo sapiens) (Q00653 whole entry): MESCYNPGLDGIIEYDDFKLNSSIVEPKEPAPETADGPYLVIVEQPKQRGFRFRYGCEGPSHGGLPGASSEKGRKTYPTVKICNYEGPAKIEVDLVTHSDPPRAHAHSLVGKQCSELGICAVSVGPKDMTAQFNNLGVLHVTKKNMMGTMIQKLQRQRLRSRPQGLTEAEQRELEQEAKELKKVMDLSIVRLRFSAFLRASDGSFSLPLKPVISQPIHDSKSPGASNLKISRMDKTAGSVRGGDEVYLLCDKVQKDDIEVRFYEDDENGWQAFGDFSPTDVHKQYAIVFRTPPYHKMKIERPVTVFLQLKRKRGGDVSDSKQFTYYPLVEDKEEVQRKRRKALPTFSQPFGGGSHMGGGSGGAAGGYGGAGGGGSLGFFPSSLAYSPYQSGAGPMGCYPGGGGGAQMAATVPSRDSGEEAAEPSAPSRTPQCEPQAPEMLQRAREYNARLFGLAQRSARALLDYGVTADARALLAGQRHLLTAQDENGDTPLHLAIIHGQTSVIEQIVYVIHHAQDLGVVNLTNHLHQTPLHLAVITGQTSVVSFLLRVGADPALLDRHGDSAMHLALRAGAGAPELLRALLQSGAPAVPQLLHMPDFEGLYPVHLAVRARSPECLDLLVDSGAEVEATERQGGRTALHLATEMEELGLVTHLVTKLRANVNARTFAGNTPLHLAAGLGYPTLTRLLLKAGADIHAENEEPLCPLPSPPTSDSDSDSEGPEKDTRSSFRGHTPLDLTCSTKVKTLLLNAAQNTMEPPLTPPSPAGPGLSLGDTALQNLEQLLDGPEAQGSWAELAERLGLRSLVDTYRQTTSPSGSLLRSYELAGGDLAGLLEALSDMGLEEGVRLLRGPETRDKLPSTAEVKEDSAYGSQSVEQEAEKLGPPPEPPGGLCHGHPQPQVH
Method in brief: (§3)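 Cells were exposed to 0.5 and 2.0 μM for 3 h. EMSA was run on whole-cell lysates with 32P-labelled probes carrying NF-κB binding sites, and an SP-1 probe served as the specificity control.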

[4] = molecular target: Transcription factor p65 (Homo sapiens) (UniProt Q04206); test: Inhibition of TNFalpha-induced phosphorylation of p65 in human SUM149PT cells at 2 uM by ELISA assay; type: cell-based
Sequence of Transcription factor p65 (Homo sapiens) (Q04206 whole entry): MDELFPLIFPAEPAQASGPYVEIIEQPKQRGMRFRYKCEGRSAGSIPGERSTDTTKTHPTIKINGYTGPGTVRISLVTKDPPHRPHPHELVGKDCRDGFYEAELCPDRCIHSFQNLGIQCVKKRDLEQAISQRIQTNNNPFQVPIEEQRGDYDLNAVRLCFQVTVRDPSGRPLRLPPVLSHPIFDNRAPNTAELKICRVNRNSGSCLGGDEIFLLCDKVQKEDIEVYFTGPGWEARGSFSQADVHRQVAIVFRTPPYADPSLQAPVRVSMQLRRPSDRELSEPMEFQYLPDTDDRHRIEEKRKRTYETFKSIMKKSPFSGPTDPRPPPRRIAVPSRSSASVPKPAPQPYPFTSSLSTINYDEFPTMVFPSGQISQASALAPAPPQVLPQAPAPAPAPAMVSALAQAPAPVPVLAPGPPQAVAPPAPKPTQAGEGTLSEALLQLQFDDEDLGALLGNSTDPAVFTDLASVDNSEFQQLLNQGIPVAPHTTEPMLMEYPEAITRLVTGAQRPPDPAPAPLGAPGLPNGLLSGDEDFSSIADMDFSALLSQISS

[5] = molecular target: Transcription factor p65 (Homo sapiens) (UniProt Q04206); test: Inhibition of TNFalpha-induced p65 phosphorylation in human OV-MD-231 cells at 2 uM by ELISA assay; type: cell-based
[6] = molecular target: Inhibitor of nuclear factor kappa-B kinase subunit alpha (Homo sapiens) (UniProt O15111); test: Inhibition of TNFalpha-induced IkKalpha in human SUM149PT cells at 0.5 to 2 uM by ELISA assay; type: cell-based; settings: dose 0.5-2 µM
Sequence of Inhibitor of nuclear factor kappa-B kinase subunit alpha (Homo sapiens) (O15111 whole entry): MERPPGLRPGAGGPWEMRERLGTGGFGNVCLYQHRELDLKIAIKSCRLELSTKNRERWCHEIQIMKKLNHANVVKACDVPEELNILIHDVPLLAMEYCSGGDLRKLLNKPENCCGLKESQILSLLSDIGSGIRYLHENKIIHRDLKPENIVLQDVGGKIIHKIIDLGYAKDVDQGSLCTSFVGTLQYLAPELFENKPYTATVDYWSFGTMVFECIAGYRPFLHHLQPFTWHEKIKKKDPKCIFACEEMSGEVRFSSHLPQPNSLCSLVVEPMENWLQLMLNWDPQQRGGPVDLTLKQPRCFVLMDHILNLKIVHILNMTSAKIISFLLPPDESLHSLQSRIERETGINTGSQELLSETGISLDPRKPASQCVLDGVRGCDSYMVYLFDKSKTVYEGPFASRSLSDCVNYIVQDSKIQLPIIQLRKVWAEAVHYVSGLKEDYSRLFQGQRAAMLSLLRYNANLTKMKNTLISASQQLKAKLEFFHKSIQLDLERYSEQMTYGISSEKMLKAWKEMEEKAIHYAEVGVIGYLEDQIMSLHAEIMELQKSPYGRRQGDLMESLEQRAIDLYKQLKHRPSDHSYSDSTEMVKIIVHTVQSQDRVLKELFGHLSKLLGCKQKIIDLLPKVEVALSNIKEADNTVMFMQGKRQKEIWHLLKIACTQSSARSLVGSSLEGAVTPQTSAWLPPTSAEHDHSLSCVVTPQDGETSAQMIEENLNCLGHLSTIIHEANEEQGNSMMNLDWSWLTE

SUM149PT = test: Antiproliferative activity against human SUM149PT cells assessed as inhibition of cell proliferation measured over 4 to 5 days by bromodeoxyuridine incorporation assay; type: functional, cell-based; method in brief: as §2
TMD-231 = test: Antiproliferative activity against human TMD-231 cells assessed as inhibition of cell proliferation at 0.5 to 5 uM measured over 4 to 5 days by bromodeoxyuridine incorporation assay; type: functional, cell-based; settings: dose 0.5-5 µM, time 4-5 day; method in brief: as §2
OV-MD-231 [7] = test: Inhibition of NFkB binding with DNA in human […] cells assessed as reduction in NFkB-DNA binding at 2 uM measured over 3 hrs by electrophoretic mobility shift assay; type: cell-based; method in brief: as §3

Row | Structure (SMILES) | GI50 (OVCAR-5) [nM] | GI50 (ACHN) [nM] | GI50 (HOP-92) [nM] | GI50 (NCI/ADR-RES) [nM] | GI50 (NCI-H322M) [nM] | GI50 (NCI-H522) [nM] | GI50 (TK-10) [nM] | GI50 (NCI-H226) [nM] | GI50 (OVCAR-4) [nM] | GI50 (Malme-3M) [nM] | GI50 (IGROV-1) [nM] | GI50 (DU-145) [nM] | GI50 (SF-268) [nM] | GI50 (SNB-19) [nM] | further results
1 | C=C1C(=O)O[C@H]2[C@H]1CC/C(COC(=O)NCc1cc(OC)cc(OC)c1)=C\CC[C@@]1(C)O[C@@H]21 | 1010 | 1700 | 1420 | 1820 | 4720 | 340 | 1590 | 2020 | 2120 | 1860 | 1540 | 1510 | 2460 | 5320 | GI50 (OVCAR-3): 660 nM
2 | C=C1C(=O)O[C@H]2[C@H]1CC/C(COC(=O)NCCc1ccc(OC)cc1)=C\CC[C@@]1(C)O[C@@H]21 | 2190 | 1760 | 1990 | 2650 | 12600 | 1820 | 2520 | 4110 | 2610 | 2440 | 2490 | 1760 | 10600 | 8650 | 
3 | C=C1C(=O)O[C@H]2[C@H]1CC/C(COC(=O)NCc1ccc(OC)cc1)=C\CC[C@@]1(C)O[C@@H]21 | 280 | 180 | 240 | 1460 |  | 170 | 310 | 480 | 290 | 200 | 320 | 160 | 750 | 700 | inhibition [1]: inactive; inhibition (OV-MD-231 [2]): Active; inhibition [3]: inactive; inhibition [4]: Active; inhibition [5]: Active; inhibition [6]: Active; IC50 (SUM149PT): < 1000 nM; inhibition (TMD-231): Active; inhibition (OV-MD-231 [7]): inactive
4 | C=C1C(=O)O[C@H]2[C@H]1CC/C(COC(=O)NCc1ccccc1OC)=C\CC[C@@]1(C)O[C@@H]21 | 870 | 1160 | 1490 | 2290 |  | 350 | 1380 | 2110 | 1570 | 1890 | 1480 | 1680 | 2200 | 1570 | 
